# The source made the active and inactive calls.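 How the source made its calls, unless noted: active means GFP response above 150% of the DMSO level; inconclusive means fewer than 70 events counted for a yeast strain; inactive means the rest.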
# Assays:
# [1] = RPL19A-GFP modulators, yeast TOR pathway, confirmation, cell-based, S. cerevisiae, flow cytometry, cherry picks, mother/daughter gates (AID 2270;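 active means GFP response below 50% of the DMSO control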); settings: S. cerevisiae RPL19A-GFP strain, 3 h, at 10 µM, stronger effect = lower value, 100 = same GFP as DMSO wells
# [2] = LAP4-GFP expression modulators in yeast, confirmation, cell-based, cherry picks, flow cytometry, mother/daughter gates (AID 2271;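 active means GFP response above 150% of the DMSO control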;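 further: ratio of sample to DMSO plate mean so 100% equals DMSO level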); settings: S. cerevisiae LAP4-GFP strain, 3 h, at 10 µM, stronger effect = higher value, 100 means same as DMSO control
# In short: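 Test system: GFP-fusion yeast strain / Amount: 0.2 OD600 cells / Buffer or medium: SC medium / Dosing: 10 µM single dose / Incubation: compound exposure 3 h at 30 °C, end-over-end rotation / Detection: HT flow cytometry, GFP fluorescence channel / Evaluation: median GFP fluorescence as percent of plate-mean DMSO wells / Control set: DMSO-only negative wells, rapamycin 400 ng/mL positive wells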
# [3] = modulators of MEP2-GFP levels in yeast, confirmation, S. cerevisiae, flow cytometry GFP, cherry picks (AID 2272;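 active means GFP response above 150% of the DMSO control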;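 further: ratio of well signal to plate DMSO mean so 100% equals DMSO level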); settings: S. cerevisiae MEP2-GFP strain, 3 h, at 10 µM, stronger effect = higher value
# [4] = AGP1-GFP expression modulators, hit retest, confirmation, cell-based, flow cytometry, S. cerevisiae, cherry picks (AID 2273);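 further: median GFP channel fluorescence over the whole cell population gate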; settings: S. cerevisiae AGP1-GFP strain, 3 h, at 10 µM
# [5] = modulators of CIT2-GFP expression in yeast, confirmation, S. cerevisiae, GFP fusion, cherry picks, mother/daughter gates (AID 2274); settings: S. cerevisiae CIT2-GFP strain, flow cytometry, 3 h, at 10 µM, stronger effect = higher value
# [6] = measured here: daughter cell gate
# [7] = measured here: mother cell gate
# [8] = measured here: daughter cell gate response
# [9] = measured here: mother cell gate response
SMILES,GFP response vs DMSO [1],"GFP response vs DMSO [1, 6]","GFP response vs DMSO [1, 7]",GFP response relative to DMSO [2],"GFP response relative to DMSO [2, 8]","GFP response relative to DMSO [2, 9]",GFP response vs DMSO [3],"GFP response, % of DMSO [4]","GFP response, % of DMSO [5]","GFP response, % of DMSO [5, 6]","GFP response, % of DMSO [5, 7]"
Cc1cccc(C)c1OCCOC(=O)c1n[nH]c2ccccc12,98.8% (inactive),97%,100%,96.5% (inactive),93.6%,82.8%,106% (inactive),91.9% (inactive),95% (inactive),96.4%,93.3%
CCc1ccc2c(c1)C1(NN=C(c3ccccc3)S1)C(=O)N2 (stereo not drawn),101% (inactive),99.1%,97.7%,133% (inactive),125%,140%,114% (inactive),102% (inactive),94.4% (inactive),99.2%,89.5%
Cc1cccc(NC(=O)c2ccc([N+](=O)[O-])o2)c1,103% (inactive),105%,101%,126% (inactive),115%,125%,106% (inactive),96.2% (inactive),105% (inactive),106%,101%
COc1cccc(-c2noc(-c3cccnc3)n2)c1,97.2% (inactive),97.1%,96.3%,102% (inactive),102%,100%,101% (inactive),97.3% (inactive),103% (inactive),105%,102%
Cc1c(NC(=O)/C(C#N)=C/c2c(N3CCCCC3)nc3ccccn3c2=O)c(=O)n(-c2ccccc2)n1C,95% (inactive),95.1%,96.6%,94.1% (inactive),94.4%,95.1%,96.2% (inactive),109% (inactive),101% (inactive),105%,101%
COc1ccc(N2CCN(c3nc4c(C)cccn4c(=O)c3/C=C(\C#N)C(N)=O)CC2)cc1,97.8% (inactive),97.3%,97.5%,101% (inactive),101%,101%,103% (inactive),106% (inactive),103% (inactive),105%,102%
CSC1=NS(=O)(=O)c2c(C)nn(C)c2S1,88.7% (inactive),91%,85.8%,156% (active),159%,152%,110% (inactive),104% (inactive),84.7% (inactive),90.5%,78.1%
N#Cc1ccccc1Cn1cc(/C=C/[N+](=O)[O-])c2ccccc21,96.3% (inactive),98.3%,95.1%,132% (inactive),129%,134%,98.8% (inactive),104% (inactive),97.2% (inactive),100%,91.8%

# — PubChem BioAssay
